In the library only some 3.1% were active in any assay of this set; here they are far more common.
CSN inh – inhibitors of human CSN-mediated cullin deneddylation | Q92905 | AID 651999 | Purified CSN, SCF-Nedd8-OG deneddylation, fluorescence polarization | actives 0.38% (n = 360,000) | inhibition, % at 12.5 µM;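 active means pattern-corrected inhibition above about 35%, with an unprinted fluorescence ratio check between 0.5 and 1.5, limit read from the data, passing the limit was not always enough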
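Material: human Csn5 produced in HEK293T cells; Input: enzyme 0.24 nM; Reagent: SCFSkp2-Nedd8OG substrate at 10 nM final; Dosing: 12.5 µM compound; Incubation: 90 min reaction at room temperature; Detection: fluorescence polarization of the substrate; Evaluation: % inhibition of substrate cleavage by Csn5; Control set: substrate-only high control, full reaction low control.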
MBD2 DNA inh – MBD2-methylated oligo binding inhibition; inhibition, % at 4.4 µM; actives 0.31% (n = 370,000); TR-FRET, MBD2 binding to methylated oligonucleotide; AID 686964; in the data active means inhibition above about 13%
Target sequence (Q9UBB5 whole entry, looked up): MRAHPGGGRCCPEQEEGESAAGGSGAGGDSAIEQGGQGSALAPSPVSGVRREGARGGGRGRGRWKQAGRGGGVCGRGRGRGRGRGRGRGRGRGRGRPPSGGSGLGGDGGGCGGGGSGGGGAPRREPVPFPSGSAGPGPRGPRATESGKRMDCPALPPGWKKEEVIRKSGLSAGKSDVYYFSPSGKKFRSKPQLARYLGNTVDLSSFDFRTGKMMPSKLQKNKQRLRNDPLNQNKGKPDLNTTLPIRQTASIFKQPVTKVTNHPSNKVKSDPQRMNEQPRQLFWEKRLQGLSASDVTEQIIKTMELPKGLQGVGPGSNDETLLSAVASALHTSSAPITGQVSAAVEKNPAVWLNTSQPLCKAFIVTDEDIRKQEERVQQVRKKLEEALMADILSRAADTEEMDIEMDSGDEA
rCAG binder – molecules binding r(CAG) RNA repeats | r(CAG) RNA repeat, TO-PRO-1 dye displacement fluorescence | inhibition, % at 3 µM | actives 1.3% (n = 370,000);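 active means inhibition above the plate cutoff, the mean of all test compounds on that plate plus 3 SD, cut at about 35% in these data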;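 further: higher means more dye released from RNA so lower well fluorescence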
UHRF1 binding – UHRF1 methyl-DNA binding inhibition. UHRF1 binding to methylated oligo, TR-FRET. actives 0.75% (n = 370,000). inhibition, % at 4.4 µM. AID 687016; in the data active means inhibition above about 21%;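 further: UHRF1 SRA domain binding a hemimethylated CpG hairpin DNA probe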
LEDGF integ inh – blocks HIV-1 LEDGF/p75-dependent DNA integration; AID 743269; actives 0.64% (n = 370,000); inhibition, % at 3.7 µM; TR-FRET IN-LEDGF/p75 DNA integration, Eu/Cy5;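 active means inhibition above the screen-wide mean plus 3 SD, cut at about 13% in these data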;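 further: signal is the Cy5 over europium emission ratio at 671 and 618 nm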
ATG4B inhibitor – ATG4B (human) cysteine protease inhibition; actives 0.51% (n = 340,000); inhibition, % at 8.33 µM; Q9Y4P1; AID 504462; ATG4B cleavage of LC3-PLA2, NBD-HPC fluorescence, 1 h; in the data active means inhibition above about 40%
rCAG bind conf – r(CAG) RNA repeat binding, confirmation. shares compounds with rCAG binder. TO-PRO-1 dye displacement fluorescence. inhibition, % at 3 µM. actives 70% (n = 4,300). AID 652065;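 active means inhibition above a per-plate cutoff, the mean inhibition of sample wells plus 3 SD, cut at about 35% in these data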;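 further: loss of TO-PRO-1 fluorescence as compound displaces dye from 1x1 AA loop RNA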
dCAG dye counter – disrupts DNA CAG TO-PRO-1 complex, flagging rCAG hits; shares compounds with rCAG binder; d(CAG) DNA oligo TO-PRO-1 dye displacement, fluorescence; inhibition, % at 3 µM; actives 94% (n = 4,300); AID 652068;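 active means inhibition above its plate's cutoff, the mean test-well inhibition plus 3 SD, cut at about 4.8% in these data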;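 further: hits displace the dye from DNA and so lower well fluorescence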
dCAG dye DR – DNA CAG dye complex inhibition, dose response counter-screen; shares compounds with rCAG binder; DNA CAG/GTC duplex TO-PRO-1 dye displacement fluorescence; IC50, µM; actives 20% (n = 250); AID 686960; in the data active means IC50 below about 10 µM
Each line names hits and unclear results; the compound was inactive in the other large screens (follow-up assays come after a bar, where shown).

CCn1c(SCc2c(F)cccc2F)nc2sc3c(c2c1=O)CCCC3	none (no result: CSN inh, ATG4B inhibitor)
c1ccc(Nc2cccc3c(Nc4ccccc4)cccc23)cc1	none
COc1cccc(/C=C2\SC(=S)N(NC(=O)c3ccncc3)C2=O)c1	none
CCCC1CCC2(CC1)CCC2OC(=O)Nc1ccc(C)cc1 (stereo unspecified)	none (no result: CSN inh, rCAG binder, ATG4B inhibitor)
Cc1noc(NS(=O)(=O)c2ccc(N/C=C\C(=O)c3cccc4ccccc34)cc2)c1C	rCAG binder 72 | rCAG bind conf 81 | dCAG dye counter 46
O=C(Nc1cc(S(=O)(=O)N2CCCCC2)ccc1Cl)c1ccccc1NS(=O)(=O)c1ccc(F)cc1	rCAG binder 88.7 | rCAG bind conf 89.3 | dCAG dye counter 64.8
COC(=O)C1CN(Cc2cn(CCOC(C)=O)nn2)CCS(=O)(=O)N1Cc1ccccc1 (stereo unspecified)	none (no result: CSN inh, ATG4B inhibitor)
O=S(=O)(O)c1cccc2cccc(Nc3ccccc3)c12	rCAG binder 47 | rCAG bind conf 64 | dCAG dye counter 25
C=CCN1C(C(=O)OC)CN(Cc2cn(Cc3ccc(Cl)cc3)nn2)CCS1(=O)=O (stereo unspecified)	none (no result: CSN inh, ATG4B inhibitor)
Cc1nn(Cc2ccc(Cl)cc2Cl)c(C)c1NC(=O)c1nn(C)cc1Cl	none
CCCCN1CCS(=O)(=O)N(Cc2ccc(Cl)cc2)C(C(=O)OC)C1 (stereo unspecified)	none (no result: CSN inh, ATG4B inhibitor)
Cc1ccccc1S(=O)(=O)N1[C@@H](c2ccc(F)cc2)C(C(=O)O)=CC[C@H]1c1ccc(Cl)cc1	rCAG binder 57.8 | rCAG bind conf 72.2 | dCAG dye counter 32.8 | dCAG dye DR inactive
Cc1ccc(C(=O)O)cc1NC(=S)NC(=O)C(c1ccccc1)c1ccccc1	rCAG binder 58 | rCAG bind conf 38 | dCAG dye counter 10
O=C(Nc1ccc(Cl)c(S(=O)(=O)Nc2ccccc2Cl)c1)c1cccs1	rCAG binder 48.0 | rCAG bind conf inactive | dCAG dye counter 10.5
NC(COCc1ccccc1)c1csc(NC(=O)Nc2cccc(C(F)(F)F)c2)n1 (stereo unspecified)	rCAG binder 43 (no result: ATG4B inhibitor) | rCAG bind conf inactive | dCAG dye counter 5.1
CCOc1ccc(/C=C2\SC(=S)N(C)C2=O)cc1OC	none
O=C(Nc1cccc(S(=O)(=O)Nc2ccc(Cl)cc2)c1)c1cc2c(s1)CCCC2	rCAG binder 43.0 | rCAG bind conf inactive | dCAG dye counter 16.8
O=[N+]([O-])c1ccc(S(=O)(=O)Nc2nnc(C3CCCCC3)s2)cc1	rCAG binder 46.5 | rCAG bind conf inactive | dCAG dye counter 8.3
O=C(O)c1[nH]c2ccccc2c1C(c1ccccc1)c1c(C(=O)O)[nH]c2ccccc12	rCAG binder 70 | rCAG bind conf 47 | dCAG dye counter 15
O=C(Cn1nc(-c2ccccc2)c2ccccc21)Oc1ccccc1	none (no result: CSN inh, rCAG binder, ATG4B inhibitor)
CC(C)C[C@H]1COc2cccc(F)c2S(=O)(=O)N1Cc1cn(Cc2ccc(Cl)cc2)nn1	none (no result: CSN inh, ATG4B inhibitor)
CC(c1ccccc1)C(NC(=O)OCC1c2ccccc2-c2ccccc21)C(=O)O (stereo unspecified)	rCAG binder 46.0 | rCAG bind conf 42.0 | dCAG dye counter 8.9
O=C(O)[C@H]1CCCN1C(=O)c1ccccc1N1C(=O)[C@@H]2Cc3c([nH]c4ccccc34)C(c3cccc(Cl)c3)N2C1=O (stereo partly specified)	rCAG binder 38.8 | rCAG bind conf 64.7 | dCAG dye counter 22.3
COc1cc(C)c(/C=C/C(C)=C/C=C/C(C)=C/C(=O)O)c(C)c1C	rCAG binder 47 | rCAG bind conf 54 | dCAG dye counter 17

Bioassay records (PubChem BioAssay)
